ChEMBL document CHEMBL5705885, “CYT387, a selective JAK1/JAK2 inhibitor: in vitro assessment of kinase selectivity and preclinical studies using cell lines and primary cells from polycythemia vera patients” (Leukemia, 2009)

What was measured:
[1] = molecular target: Serine/threonine-protein kinase BRSK1 (Homo sapiens, UniProt Q8TDC3); assay: Inhibition of BRSK1 (unknown origin)
[2] = molecular target: Ribosomal protein S6 kinase alpha-5 (Homo sapiens, UniProt O75582); assay: Inhibition of RPS6KA5 (unknown origin)
[3] = molecular target: Protein kinase C gamma type (Homo sapiens, UniProt P05129); assay: Inhibition of PRKCG (unknown origin)
[4] = molecular target: Ribosomal protein S6 kinase alpha-3 (Homo sapiens, UniProt P51812); assay: Inhibition of RPS6KA3 (unknown origin)
[5] = molecular target: Mitogen-activated protein kinase kinase kinase 9 (Homo sapiens, UniProt P80192); assay: Inhibition of MAP3K9 (unknown origin)
[6] = molecular target: T1, Serine/threonine-protein kinase MARK1 (Homo sapiens, UniProt Q9P0L2); conditions: dose 100.0 nM
Target sequence in this assay (Q9P0L2 whole entry, looked up): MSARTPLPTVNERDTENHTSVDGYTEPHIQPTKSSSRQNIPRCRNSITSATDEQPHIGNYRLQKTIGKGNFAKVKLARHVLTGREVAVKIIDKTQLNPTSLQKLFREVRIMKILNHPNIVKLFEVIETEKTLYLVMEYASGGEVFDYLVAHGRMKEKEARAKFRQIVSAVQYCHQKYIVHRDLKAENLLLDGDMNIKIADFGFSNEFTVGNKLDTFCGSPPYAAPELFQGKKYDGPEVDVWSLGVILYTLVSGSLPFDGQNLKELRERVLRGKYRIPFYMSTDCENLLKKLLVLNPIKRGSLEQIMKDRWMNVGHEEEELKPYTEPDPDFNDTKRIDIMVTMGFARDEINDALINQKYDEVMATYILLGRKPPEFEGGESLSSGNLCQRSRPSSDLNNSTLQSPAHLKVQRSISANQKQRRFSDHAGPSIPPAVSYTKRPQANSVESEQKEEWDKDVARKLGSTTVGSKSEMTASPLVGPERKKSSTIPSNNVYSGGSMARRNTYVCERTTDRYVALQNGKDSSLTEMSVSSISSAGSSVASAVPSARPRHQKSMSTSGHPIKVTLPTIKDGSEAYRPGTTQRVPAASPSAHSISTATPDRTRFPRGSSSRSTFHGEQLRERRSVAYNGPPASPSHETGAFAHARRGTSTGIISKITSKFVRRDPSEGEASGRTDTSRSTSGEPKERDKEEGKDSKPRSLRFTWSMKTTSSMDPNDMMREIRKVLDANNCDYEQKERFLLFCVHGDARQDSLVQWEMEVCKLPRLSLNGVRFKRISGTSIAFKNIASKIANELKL

Ephrin type-A receptor 3 = Ephrin type-A receptor 3 (Homo sapiens, UniProt P29320); assay: Inhibition of EPHA3 (unknown origin)
[7] = molecular target: Tyrosine-protein kinase receptor TYRO3 (Homo sapiens) (UniProt Q06418); conditions: dose 100.0 nM
[8] = molecular target: Serine/threonine-protein kinase PLK3 (Homo sapiens, UniProt Q9H4B4); conditions: dose 100.0 nM
[9] = molecular target: ALK tyrosine kinase receptor (Homo sapiens, UniProt Q9UM73); assay: Inhibition of ALK (unknown origin)
[10] = molecular target: Serine/threonine-protein kinase B-raf (Homo sapiens, UniProt P15056); assay: Inhibition of BRAF (unknown origin)
[11] = molecular target: Signal transducer and activator of transcription 3 (Homo sapiens) (UniProt P40763); assay: Inhibition of STAT3 phosphorylation in human HEL cells by Western blot analysis; type: cell-based; conditions: dose 0.1-5 µM
Ephrin type-B receptor 3 = Ephrin type-B receptor 3 (Homo sapiens, UniProt P54753); assay: Inhibition of EPHB3 (unknown origin)
[12] = molecular target: AMP-activated protein kinase (AMPK) alpha-1/beta-1/gamma-1 (Homo sapiens) (UniProt P54619+Q9Y478+Q13131); conditions: dose 100.0 nM
[13] = molecular target: Proto-oncogene tyrosine-protein kinase Src (Homo sapiens, UniProt P12931); assay: Inhibition of SRC (unknown origin)
[14] = molecular target: Serine/threonine-protein kinase D2 (Homo sapiens, UniProt Q9BZL6); assay: Inhibition of PRKD2 (unknown origin)
[15] = molecular target: Calcium/calmodulin-dependent protein kinase type IV (Homo sapiens, UniProt Q16566); assay: Inhibition of CAMK4 (unknown origin)
[16] = molecular target: Serine/threonine-protein kinase PAK 4 (Homo sapiens, UniProt O96013); assay: Inhibition of PAK4 (unknown origin)
SRSF protein kinase 3 = SRSF protein kinase 3 (Homo sapiens, UniProt Q9UPE1); assay: Inhibition of STK23 (unknown origin)
[17] = molecular target: Serine/threonine-protein kinase Sgk3 (Homo sapiens, UniProt Q96BR1); assay: Inhibition of SGKL (unknown origin)
[18] = molecular target: T2, Mitogen-activated protein kinase 1 (Homo sapiens, UniProt P28482); conditions: dose 100.0 nM
[19] = molecular target: Misshapen-like kinase 1 (Homo sapiens) (UniProt Q8N4C8); conditions: dose 100.0 nM
[20] = molecular target: Mitogen-activated protein kinase 8 (Homo sapiens) (UniProt P45983); conditions: dose 100.0 nM
[21] = molecular target: T1, Serine/threonine-protein kinase MARK1; assay: Inhibition of MARK1 (unknown origin)
Target sequence in this assay (Q9P0L2 whole entry): as the sequence (Q9P0L2 whole entry, looked up) above

[22] = molecular target: Dual specificity protein kinase CLK2 (Homo sapiens, UniProt P49760); assay: Inhibition of CLK2 (unknown origin)
CMK = assay: Antiproliferative activity against human CMK cells harboring JAK3A572V mutant measured after 72 hrs by Alamar blue staining based analysis; type: functional, cell-based
In short: (§1)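 Cells were exposed for 72 h at 37 °C under 5% CO2 to compound made up as DMSO stock and diluted in culture medium. Proliferation was then read by Alamar Blue.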

[23] = molecular target: Serine/threonine-protein kinase PAK 6 (Homo sapiens, UniProt Q9NQU5); assay: Inhibition of PAK6 (unknown origin)
[24] = molecular target: T2, Mitogen-activated protein kinase 1; assay: Inhibition of MAPK1 (unknown origin)
[25] = molecular target: AMP-activated protein kinase (AMPK) alpha-1/beta-1/gamma-1 (Homo sapiens, UniProt P54619+Q13131+Q9Y478); assay: Inhibition of AMPK alpha1/beta1/gamma1 (unknown origin); type: protein-complex assay
[26] = molecular target: Macrophage-stimulating protein receptor (Homo sapiens, UniProt Q04912); conditions: dose 100.0 nM
[27] = molecular target: Aurora kinase C (Homo sapiens) (UniProt Q9UQB9); conditions: dose 100.0 nM
K562 = assay: Antiproliferative activity against human K562 cells measured after 72 hrs by Alamar blue staining based analysis; type: functional, cell-based; conditions: K562, 72 h; in short: as §1
[28] = molecular target: G protein-coupled receptor kinase 4 (Homo sapiens, UniProt P32298); assay: Inhibition of GRK4 (unknown origin)
[29] = molecular target: Ephrin type-B receptor 1 (Homo sapiens) (UniProt P54762); conditions: dose 100.0 nM
[30] = molecular target: Serine/threonine-protein kinase PAK 2 (Homo sapiens, UniProt Q13177); assay: Inhibition of PAK2 (unknown origin)
[31] = molecular target: Dual specificity protein kinase CLK1 (Homo sapiens, UniProt P49759); assay: Inhibition of CLK1 (unknown origin)
[32] = molecular target: Tyrosine-protein kinase receptor TYRO3 (Homo sapiens, UniProt Q06418); assay: Inhibition of TYRO3 (unknown origin)
[33] = molecular target: Muscle, skeletal receptor tyrosine-protein kinase (Homo sapiens) (UniProt O15146); conditions: dose 100.0 nM
[34] = Antiproliferative activity against human CHRF-288-11 cells harboring JAK2T875N mutant measured after 72 hrs by Alamar blue staining based analysis; type: functional, cell-based; conditions: CHRF-288-11, 72 h; in short: as §1
[35] = molecular target: Dual specificity tyrosine-phosphorylation-regulated kinase 3 (Homo sapiens, UniProt O43781); assay: Inhibition of DYRK3 (unknown origin)
[36] = molecular target: Serine/threonine-protein kinase BRSK1 (Homo sapiens) (UniProt Q8TDC3); conditions: dose 100.0 nM
[37] = molecular target: Homeodomain-interacting protein kinase 1 (Homo sapiens, UniProt Q86Z02); conditions: dose 100.0 nM
[38] = molecular target: Tyrosine-protein kinase JAK1 (Homo sapiens) (UniProt P23458); conditions: dose 100.0 nM
[39] = molecular target: Tyrosine-protein kinase Yes (Homo sapiens, UniProt P07947); assay: Inhibition of YES1 (unknown origin)
[40] = molecular target: Inhibitor of nuclear factor kappa-B kinase subunit beta (Homo sapiens, UniProt O14920); assay: Inhibition of IKBKB (unknown origin)
[41] = molecular target: Proto-oncogene tyrosine-protein kinase ROS (Homo sapiens, UniProt P08922); conditions: dose 100.0 nM

T2 sequence (P28482 whole entry): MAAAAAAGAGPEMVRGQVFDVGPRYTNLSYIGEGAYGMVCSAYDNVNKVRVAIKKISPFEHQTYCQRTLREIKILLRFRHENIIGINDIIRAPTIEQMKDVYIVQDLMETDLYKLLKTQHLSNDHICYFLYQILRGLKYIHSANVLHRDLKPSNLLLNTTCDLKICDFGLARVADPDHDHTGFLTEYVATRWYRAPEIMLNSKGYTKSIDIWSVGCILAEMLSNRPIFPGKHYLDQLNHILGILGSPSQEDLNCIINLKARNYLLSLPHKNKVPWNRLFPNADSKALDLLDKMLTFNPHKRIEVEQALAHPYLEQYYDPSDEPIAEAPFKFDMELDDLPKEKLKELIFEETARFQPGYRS
Chain of Tyrosine-protein kinase Yes (P07947 whole entry): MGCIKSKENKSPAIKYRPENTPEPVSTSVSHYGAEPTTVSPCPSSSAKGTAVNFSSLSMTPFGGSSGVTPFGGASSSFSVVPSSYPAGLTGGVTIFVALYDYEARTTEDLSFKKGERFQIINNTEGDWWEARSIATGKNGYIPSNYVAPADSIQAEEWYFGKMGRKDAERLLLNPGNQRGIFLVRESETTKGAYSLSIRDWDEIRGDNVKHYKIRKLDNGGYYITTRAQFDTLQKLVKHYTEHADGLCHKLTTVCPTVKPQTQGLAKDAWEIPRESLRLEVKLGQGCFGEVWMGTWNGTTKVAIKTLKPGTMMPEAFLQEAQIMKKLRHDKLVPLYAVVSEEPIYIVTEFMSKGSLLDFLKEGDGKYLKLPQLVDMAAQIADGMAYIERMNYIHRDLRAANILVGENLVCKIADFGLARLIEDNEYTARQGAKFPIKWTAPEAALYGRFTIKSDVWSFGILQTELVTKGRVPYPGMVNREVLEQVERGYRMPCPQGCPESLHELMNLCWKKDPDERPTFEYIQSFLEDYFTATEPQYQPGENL
Chain of Inhibitor of nuclear factor kappa-B kinase subunit beta (O14920 whole entry): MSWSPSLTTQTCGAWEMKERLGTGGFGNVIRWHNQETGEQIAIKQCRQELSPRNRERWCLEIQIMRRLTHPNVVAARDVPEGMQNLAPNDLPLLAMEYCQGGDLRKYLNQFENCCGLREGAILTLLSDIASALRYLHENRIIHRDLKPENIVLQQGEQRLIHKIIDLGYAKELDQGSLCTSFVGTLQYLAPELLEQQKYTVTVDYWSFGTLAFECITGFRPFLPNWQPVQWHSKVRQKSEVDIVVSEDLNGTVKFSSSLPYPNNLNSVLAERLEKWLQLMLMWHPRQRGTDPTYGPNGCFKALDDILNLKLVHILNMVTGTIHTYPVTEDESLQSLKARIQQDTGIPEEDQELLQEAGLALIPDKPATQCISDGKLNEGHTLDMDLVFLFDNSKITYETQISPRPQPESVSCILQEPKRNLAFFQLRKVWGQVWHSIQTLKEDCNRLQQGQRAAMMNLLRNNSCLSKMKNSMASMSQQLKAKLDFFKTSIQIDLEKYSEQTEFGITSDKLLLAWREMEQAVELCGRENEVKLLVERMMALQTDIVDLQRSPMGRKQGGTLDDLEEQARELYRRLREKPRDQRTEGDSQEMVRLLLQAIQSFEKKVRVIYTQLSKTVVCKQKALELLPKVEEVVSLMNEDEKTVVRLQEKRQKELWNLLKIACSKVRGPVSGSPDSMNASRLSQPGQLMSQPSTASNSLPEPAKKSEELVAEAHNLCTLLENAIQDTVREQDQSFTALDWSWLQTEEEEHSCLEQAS
Chain of Tyrosine-protein kinase JAK1 (Homo sapiens) (P23458 whole entry): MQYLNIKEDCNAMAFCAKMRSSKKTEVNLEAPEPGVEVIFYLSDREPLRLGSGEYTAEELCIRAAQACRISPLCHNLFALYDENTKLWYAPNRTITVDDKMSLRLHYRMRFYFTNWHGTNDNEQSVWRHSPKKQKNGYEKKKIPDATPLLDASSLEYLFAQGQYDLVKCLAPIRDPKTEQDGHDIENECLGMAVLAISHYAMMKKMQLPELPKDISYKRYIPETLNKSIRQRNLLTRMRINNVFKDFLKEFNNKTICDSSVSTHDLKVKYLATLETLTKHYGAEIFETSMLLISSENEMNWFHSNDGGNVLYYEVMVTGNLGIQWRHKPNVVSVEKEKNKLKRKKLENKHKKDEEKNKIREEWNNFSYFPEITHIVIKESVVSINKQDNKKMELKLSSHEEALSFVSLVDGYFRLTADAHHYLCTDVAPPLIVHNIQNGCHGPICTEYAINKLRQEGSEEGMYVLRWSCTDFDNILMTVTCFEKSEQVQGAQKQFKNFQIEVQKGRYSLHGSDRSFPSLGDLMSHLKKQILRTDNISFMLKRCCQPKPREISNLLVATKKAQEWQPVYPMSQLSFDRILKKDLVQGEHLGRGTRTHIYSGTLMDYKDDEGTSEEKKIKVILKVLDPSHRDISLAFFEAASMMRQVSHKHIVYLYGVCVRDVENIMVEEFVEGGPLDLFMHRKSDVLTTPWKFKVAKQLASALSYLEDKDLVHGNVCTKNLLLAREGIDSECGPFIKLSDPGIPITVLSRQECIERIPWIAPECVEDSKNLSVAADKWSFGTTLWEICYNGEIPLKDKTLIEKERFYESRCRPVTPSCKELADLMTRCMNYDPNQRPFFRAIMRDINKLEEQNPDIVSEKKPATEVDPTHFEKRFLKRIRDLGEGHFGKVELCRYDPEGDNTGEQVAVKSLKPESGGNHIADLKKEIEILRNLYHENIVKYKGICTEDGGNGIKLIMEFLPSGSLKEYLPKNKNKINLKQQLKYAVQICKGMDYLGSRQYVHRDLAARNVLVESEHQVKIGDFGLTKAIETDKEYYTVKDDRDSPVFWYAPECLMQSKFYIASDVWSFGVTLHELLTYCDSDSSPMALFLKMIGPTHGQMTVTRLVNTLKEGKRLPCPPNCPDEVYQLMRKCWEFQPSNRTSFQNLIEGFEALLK
Chain of Ephrin type-A receptor 3 (P29320 whole entry): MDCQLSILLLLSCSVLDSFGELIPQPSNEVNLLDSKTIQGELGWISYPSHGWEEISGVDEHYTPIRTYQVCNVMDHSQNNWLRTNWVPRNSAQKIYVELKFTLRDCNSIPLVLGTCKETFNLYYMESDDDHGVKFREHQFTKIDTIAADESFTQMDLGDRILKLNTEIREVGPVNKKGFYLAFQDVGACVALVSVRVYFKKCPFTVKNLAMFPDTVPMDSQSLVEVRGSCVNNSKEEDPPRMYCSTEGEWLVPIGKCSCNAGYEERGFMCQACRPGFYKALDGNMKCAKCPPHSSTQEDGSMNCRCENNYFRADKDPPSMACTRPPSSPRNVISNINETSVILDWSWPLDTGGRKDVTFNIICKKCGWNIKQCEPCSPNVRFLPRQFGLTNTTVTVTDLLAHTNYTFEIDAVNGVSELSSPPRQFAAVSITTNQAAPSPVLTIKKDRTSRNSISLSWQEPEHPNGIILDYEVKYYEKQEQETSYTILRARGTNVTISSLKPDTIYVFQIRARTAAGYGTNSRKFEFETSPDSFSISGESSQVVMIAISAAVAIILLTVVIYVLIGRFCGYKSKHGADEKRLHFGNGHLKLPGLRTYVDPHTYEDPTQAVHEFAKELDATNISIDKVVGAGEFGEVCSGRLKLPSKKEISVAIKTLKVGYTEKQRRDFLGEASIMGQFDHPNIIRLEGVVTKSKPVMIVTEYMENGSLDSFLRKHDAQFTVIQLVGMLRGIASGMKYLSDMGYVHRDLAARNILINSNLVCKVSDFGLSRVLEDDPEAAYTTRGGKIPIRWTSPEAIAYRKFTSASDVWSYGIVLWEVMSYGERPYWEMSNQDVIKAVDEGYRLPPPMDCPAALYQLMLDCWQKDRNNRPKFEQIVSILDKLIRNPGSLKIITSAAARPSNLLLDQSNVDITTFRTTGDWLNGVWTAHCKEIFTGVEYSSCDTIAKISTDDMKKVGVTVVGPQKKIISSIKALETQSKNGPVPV
Chain of Aurora kinase C (Homo sapiens) (Q9UQB9 whole entry): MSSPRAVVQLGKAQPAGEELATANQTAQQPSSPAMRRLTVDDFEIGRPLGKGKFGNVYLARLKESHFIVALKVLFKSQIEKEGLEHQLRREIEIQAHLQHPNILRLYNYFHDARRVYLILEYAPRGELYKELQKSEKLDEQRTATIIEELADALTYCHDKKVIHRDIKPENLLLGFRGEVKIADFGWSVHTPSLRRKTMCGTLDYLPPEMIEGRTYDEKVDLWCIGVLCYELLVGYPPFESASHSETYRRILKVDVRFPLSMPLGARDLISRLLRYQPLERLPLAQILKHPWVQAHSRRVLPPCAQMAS

IC50 [1]: < 1 µM | IC50 [2]: > 1 µM | IC50 [3]: < 1 µM | IC50 [4]: > 1 µM | IC50 [5]: < 1 µM | inhibition [6]: < 50% | IC50 (Ephrin type-A receptor 3): > 1 µM | inhibition [7]: < 50% | inhibition [8]: < 50% | IC50 [9]: > 1 µM | IC50 [10]: < 1 µM | inhibition [11]: Dose-Dependent Effect | IC50 (Ephrin type-B receptor 3): > 1 µM | inhibition [12]: < 50% | IC50 [13]: > 1 µM | IC50 [14]: < 1 µM | IC50 [15]: > 1 µM | IC50 [16]: < 1 µM | IC50 (SRSF protein kinase 3): > 1 µM | IC50 [17]: > 1 µM | inhibition [18]: < 50% | inhibition [19]: < 50% | inhibition [20]: > 50% | IC50 [21]: < 1 µM | IC50 [22]: > 1 µM | IC50 [23]: > 1 µM | IC50 [24]: < 1 µM | IC50 [25]: < 1 µM | inhibition [26]: < 50% | inhibition [27]: < 50% | IC50 (K562): 58 µM | IC50 [28]: < 1 µM | inhibition [29]: < 50% | IC50 [30]: > 1 µM | IC50 [31]: < 1 µM | IC50 [32]: < 1 µM | inhibition [33]: < 50% | IC50 [35]: > 1 µM | inhibition [36]: < 50% | inhibition [37]: < 50% | inhibition [38]: > 50% | IC50 [39]: > 1 µM | IC50 [40]: < 1 µM | inhibition [41]: < 50%
Compound: N#CCNC(=O)c1ccc(-c2ccnc(Nc3ccc(N4CCOCC4)cc3)n2)cc1 [MOMELOTINIB]
IC50 (CMK): 0.7 µM | IC50 [34]: 0.001 µM
